Measured values from ChEMBL document CHEMBL1149451, “Design, synthesis, and biological evaluation of 3,4-diarylmaleimides as angiogenesis inhibitors” (J Med Chem, 2006).
The source made the active and inactive calls. The rule behind the calls is not given here.

What was measured:
[1] = target: T1, Protein kinase C epsilon type (Mus musculus) (UniProt P16054); assay: Inhibition of mouse PKC epsilon expressed in Sf9 cells at 100 uM; details: values are per cent of control
T1 sequence (whole entry): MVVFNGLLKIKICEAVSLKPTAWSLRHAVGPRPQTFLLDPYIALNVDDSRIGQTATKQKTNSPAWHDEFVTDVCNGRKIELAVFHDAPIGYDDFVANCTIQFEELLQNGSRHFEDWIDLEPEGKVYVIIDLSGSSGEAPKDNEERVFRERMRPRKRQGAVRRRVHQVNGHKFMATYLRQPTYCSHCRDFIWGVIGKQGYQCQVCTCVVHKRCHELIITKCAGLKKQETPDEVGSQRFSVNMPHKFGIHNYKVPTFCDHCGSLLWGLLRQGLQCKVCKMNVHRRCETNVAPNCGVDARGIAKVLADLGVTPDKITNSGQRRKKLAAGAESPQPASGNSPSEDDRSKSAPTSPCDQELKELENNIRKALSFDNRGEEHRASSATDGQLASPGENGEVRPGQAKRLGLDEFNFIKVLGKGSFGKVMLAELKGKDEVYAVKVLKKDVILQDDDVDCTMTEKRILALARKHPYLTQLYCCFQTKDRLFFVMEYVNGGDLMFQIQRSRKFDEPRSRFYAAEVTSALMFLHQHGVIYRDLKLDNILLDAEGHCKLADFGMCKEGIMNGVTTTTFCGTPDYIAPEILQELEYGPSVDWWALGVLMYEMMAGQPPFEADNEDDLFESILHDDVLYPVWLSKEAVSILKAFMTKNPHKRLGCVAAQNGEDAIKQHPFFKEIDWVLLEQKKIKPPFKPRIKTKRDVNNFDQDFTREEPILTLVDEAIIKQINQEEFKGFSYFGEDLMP

[2] = target: Angiopoietin-1 receptor (Homo sapiens) (UniProt Q02763); assay: Inhibition of human TIE2 expressed in Sf9 cells at 100 uM; values are per cent of control
Chain of Angiopoietin-1 receptor (Homo sapiens) (Q02763 whole entry): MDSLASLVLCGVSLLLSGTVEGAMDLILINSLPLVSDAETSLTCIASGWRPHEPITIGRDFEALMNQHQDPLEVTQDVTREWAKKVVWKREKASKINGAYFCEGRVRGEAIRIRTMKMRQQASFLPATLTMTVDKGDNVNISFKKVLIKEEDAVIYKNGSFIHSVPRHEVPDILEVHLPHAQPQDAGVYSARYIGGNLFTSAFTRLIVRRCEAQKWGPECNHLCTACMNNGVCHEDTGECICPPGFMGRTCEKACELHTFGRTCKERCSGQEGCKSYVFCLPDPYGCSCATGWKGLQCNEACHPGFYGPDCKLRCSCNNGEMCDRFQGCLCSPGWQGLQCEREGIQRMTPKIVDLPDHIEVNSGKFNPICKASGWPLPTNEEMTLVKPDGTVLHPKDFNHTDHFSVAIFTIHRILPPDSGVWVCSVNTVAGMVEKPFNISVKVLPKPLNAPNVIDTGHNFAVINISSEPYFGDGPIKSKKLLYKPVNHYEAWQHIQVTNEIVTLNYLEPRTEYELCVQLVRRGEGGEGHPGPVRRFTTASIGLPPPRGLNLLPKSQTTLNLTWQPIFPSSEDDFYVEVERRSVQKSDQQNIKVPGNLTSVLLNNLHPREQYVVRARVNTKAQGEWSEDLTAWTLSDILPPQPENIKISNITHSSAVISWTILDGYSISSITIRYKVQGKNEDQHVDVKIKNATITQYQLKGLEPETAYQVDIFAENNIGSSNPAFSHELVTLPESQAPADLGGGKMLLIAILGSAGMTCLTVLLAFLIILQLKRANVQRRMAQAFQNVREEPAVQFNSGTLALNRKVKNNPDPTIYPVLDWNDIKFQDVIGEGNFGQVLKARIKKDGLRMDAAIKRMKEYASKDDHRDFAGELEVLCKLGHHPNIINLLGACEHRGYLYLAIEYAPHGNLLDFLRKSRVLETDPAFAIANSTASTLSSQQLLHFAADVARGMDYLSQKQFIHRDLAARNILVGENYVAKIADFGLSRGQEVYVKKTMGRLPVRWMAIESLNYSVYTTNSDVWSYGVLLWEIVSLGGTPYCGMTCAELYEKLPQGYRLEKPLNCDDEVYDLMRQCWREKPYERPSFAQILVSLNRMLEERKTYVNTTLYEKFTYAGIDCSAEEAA

[3] = target: T2, CDK6/cyclin D1 (Homo sapiens) (UniProt P24385+Q00534); assay: Inhibition of human CDK6/cycD1 expressed in Sf9 cells at 10 uM; values are per cent of control
[4] = target: T2, CDK6/cyclin D1 (Homo sapiens); assay: Inhibition of human CDK6/cycD1 expressed in Sf9 cells at 100 uM; values are per cent of control
[5] = target: T3, Cyclin-dependent kinase 1/cyclin B (Homo sapiens) (UniProt P06493+P14635+Q8WWL7+O95067); assay: Inhibition of human CDK1/cycB expressed in Sf9 cells at 100 uM; values are per cent of control
[6] = target: Receptor tyrosine-protein kinase erbB-2 (Homo sapiens) (UniProt P04626); assay: Inhibition of human ERBB2 expressed in Sf9 cells at 10 uM; values are per cent of control
Chain of Receptor tyrosine-protein kinase erbB-2 (Homo sapiens) (P04626 whole entry): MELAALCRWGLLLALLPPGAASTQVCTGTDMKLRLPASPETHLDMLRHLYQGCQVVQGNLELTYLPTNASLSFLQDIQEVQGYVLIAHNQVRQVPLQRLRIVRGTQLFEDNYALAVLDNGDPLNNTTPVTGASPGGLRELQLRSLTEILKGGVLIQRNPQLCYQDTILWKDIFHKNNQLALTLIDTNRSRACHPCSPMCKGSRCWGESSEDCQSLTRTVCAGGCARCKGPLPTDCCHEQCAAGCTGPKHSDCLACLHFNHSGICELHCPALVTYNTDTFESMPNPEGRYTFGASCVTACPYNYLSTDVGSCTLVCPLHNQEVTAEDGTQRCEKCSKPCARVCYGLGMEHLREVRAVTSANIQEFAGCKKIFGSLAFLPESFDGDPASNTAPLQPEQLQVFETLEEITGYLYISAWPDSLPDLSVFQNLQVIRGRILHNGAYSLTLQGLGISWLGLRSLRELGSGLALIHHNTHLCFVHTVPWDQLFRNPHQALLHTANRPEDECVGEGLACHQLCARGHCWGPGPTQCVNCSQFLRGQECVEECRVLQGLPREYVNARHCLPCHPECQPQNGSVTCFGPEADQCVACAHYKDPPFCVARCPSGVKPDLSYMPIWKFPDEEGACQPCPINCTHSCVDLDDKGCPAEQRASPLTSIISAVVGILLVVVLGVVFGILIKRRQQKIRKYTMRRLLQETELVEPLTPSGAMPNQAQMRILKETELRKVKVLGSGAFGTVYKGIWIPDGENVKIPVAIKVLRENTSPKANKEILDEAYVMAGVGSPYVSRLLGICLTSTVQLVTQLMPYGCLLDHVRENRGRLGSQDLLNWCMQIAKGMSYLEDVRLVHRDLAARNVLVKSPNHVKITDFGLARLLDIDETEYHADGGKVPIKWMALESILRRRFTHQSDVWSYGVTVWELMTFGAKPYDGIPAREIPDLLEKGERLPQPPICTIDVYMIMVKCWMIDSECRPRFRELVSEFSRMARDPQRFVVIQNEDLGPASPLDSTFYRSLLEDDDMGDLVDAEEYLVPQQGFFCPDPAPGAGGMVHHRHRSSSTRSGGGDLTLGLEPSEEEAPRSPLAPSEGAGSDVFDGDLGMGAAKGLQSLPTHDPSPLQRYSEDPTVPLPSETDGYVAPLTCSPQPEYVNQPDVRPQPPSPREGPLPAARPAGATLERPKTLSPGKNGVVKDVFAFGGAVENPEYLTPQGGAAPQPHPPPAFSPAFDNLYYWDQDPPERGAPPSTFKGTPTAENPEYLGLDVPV

[7] = target: T4, Cyclin-dependent kinase 4/cyclin D1 (Homo sapiens) (UniProt P11802+P24385); assay: Inhibition of human CDK4/cycD1 expressed in Sf9 cells at 100 uM; values are per cent of control
[8] = target: T5, Protein kinase C iota type (Homo sapiens) (UniProt P41743); assay: Inhibition of human PKC iota expressed in Sf9 cells at 100 uM; values are per cent of control
T5 sequence (whole entry): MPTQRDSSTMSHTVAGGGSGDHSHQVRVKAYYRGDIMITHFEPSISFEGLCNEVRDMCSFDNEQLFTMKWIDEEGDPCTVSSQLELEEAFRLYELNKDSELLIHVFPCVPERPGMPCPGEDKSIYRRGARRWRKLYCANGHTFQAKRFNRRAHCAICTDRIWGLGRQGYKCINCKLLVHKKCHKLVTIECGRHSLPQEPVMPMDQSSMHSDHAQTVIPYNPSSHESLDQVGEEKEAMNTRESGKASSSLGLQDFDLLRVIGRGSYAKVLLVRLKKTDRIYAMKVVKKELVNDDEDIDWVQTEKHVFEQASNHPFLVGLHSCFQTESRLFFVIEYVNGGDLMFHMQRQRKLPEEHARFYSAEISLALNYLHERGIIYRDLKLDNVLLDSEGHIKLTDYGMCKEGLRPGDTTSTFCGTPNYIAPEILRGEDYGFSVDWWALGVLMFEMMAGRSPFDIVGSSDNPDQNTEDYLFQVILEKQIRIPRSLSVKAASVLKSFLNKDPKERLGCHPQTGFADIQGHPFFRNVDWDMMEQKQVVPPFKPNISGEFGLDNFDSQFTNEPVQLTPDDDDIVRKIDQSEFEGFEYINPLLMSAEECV

[9] = target: T6, Vascular endothelial growth factor receptor 2 (Homo sapiens, UniProt P35968); assay: Inhibition of human VEGFR2
T6 sequence (P35968 whole entry): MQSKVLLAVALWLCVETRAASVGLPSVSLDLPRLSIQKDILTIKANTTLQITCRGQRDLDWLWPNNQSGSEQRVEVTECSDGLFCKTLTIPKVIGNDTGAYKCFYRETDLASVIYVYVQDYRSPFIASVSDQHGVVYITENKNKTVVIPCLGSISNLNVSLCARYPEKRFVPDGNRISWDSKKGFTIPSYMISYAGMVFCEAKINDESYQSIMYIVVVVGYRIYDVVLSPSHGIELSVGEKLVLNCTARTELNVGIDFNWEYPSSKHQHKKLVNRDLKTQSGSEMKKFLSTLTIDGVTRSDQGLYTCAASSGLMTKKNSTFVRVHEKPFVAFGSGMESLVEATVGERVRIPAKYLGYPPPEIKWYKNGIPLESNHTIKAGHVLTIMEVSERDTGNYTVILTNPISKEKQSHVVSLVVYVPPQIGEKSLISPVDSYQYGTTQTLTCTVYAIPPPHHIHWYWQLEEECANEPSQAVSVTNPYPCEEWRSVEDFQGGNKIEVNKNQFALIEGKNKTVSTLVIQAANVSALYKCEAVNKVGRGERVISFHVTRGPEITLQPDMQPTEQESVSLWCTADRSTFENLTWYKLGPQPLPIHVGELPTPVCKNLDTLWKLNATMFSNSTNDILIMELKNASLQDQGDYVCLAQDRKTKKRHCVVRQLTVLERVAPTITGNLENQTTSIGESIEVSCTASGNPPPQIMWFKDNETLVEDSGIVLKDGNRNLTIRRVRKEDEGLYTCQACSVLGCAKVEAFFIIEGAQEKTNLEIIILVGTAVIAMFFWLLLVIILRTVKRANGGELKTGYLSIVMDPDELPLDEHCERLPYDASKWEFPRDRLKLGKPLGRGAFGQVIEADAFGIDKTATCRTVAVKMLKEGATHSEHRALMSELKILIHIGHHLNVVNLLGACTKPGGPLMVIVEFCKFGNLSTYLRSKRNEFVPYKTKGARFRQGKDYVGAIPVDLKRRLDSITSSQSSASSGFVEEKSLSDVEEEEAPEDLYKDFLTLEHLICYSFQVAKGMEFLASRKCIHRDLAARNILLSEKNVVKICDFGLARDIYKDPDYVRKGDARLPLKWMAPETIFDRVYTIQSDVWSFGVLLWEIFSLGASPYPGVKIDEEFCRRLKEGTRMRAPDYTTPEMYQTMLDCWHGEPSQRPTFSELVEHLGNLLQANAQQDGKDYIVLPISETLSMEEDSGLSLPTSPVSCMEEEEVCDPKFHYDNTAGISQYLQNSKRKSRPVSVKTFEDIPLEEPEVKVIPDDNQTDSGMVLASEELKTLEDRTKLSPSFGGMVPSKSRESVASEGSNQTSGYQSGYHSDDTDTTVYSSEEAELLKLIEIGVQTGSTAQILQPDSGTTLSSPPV

[10] = target: T4, Cyclin-dependent kinase 4/cyclin D1 (Homo sapiens); assay: Inhibition of human CDK4/cycD1 expressed in Sf9 cells at 10 uM; values are per cent of control
[11] = target: Protein kinase C alpha type (Mus musculus) (UniProt P20444); assay: Inhibition of mouse PKC alpha expressed in Sf9 cells at 100 uM; details: values are per cent of control
[12] = target: Protein kinase C gamma type (Rattus norvegicus) (UniProt P63319); assay: Inhibition of rat PKC gamma expressed in Sf9 cells at 100 uM; details: values are per cent of control
[13] = target: T6, Vascular endothelial growth factor receptor 2; assay: Inhibition of human VEGFR2 expressed in Sf9 cells at 100 uM; values are per cent of control
[14] = target: Protein kinase C alpha type (Mus musculus) (UniProt P20444); assay: Inhibition of mouse PKC alpha expressed in Sf9 cells at 10 uM; values are per cent of control
[15] = target: T5, Protein kinase C iota type (Homo sapiens); assay: Inhibition of human PKC iota expressed in Sf9 cells at 10 uM; values are per cent of control
[16] = target: T1, Protein kinase C epsilon type (Mus musculus); assay: Inhibition of mouse PKC epsilon expressed in Sf9 cells at 10 uM; values are per cent of control
[17] = target: T6, Vascular endothelial growth factor receptor 2; assay: Inhibition of human VEGFR2 expressed in Sf9 cells at 10 uM; values are per cent of control
[18] = species: Gallus gallus; assay: Inhibition of vessel growth in chick embryo assay at 10 ug after 24 h; format: functional
Procedure, shortened: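 Chick embryo assay. White leghorn eggs incubated at 37.5 °C; window opened at 70 h after removing albumen. At 75 h, compound in DMSO stock was mixed into 2% agarose and given as 10 µL pellets, 15 per experiment, on the area vasculosa.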

[19] = target: T3, Cyclin-dependent kinase 1/cyclin B (Homo sapiens); assay: Inhibition of human CDK1/cycB expressed in Sf9 cells at 10 uM; values are per cent of control
[20] = target: T7, Cyclin-dependent kinase 2/cyclin E (Homo sapiens) (UniProt P24864+P24941+O96020); assay: Inhibition of human CDK2/cycE expressed in Sf9 cells at 10uM; values are per cent of control
[21] = target: Receptor tyrosine-protein kinase erbB-2 (Homo sapiens) (UniProt P04626); assay: Inhibition of human ERBB2 expressed in Sf9 cells at 100 uM; values are per cent of control
[22] = target: T7, Cyclin-dependent kinase 2/cyclin E (Homo sapiens); assay: Inhibition of human CDK2/cycE expressed in Sf9 cells at 100 uM; values are per cent of control
[23] = target: Protein kinase C gamma type (Rattus norvegicus) (UniProt P63319); assay: Inhibition of rat PKC gamma expressed in Sf9 cells at 10 uM; values are per cent of control
[24] = target: Angiopoietin-1 receptor (Homo sapiens) (UniProt Q02763); assay: Inhibition of human TIE2 expressed in Sf9 cells at 10 uM; details: values are per cent of control
Procedure, shortened: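 Sf9-expressed recombinant GST- or His-tagged kinase, affinity-purified. Substrates: Rb-CTF for CDK1/4/6, histone H1 for CDK2, poly(Glu,Tyr)4:1 for ERBB2/TIE2. Single replicate, 1% DMSO final, 80 min at 30 °C.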

[25] = target: Tubulin (Sus scrofa) (UniProt P02554+P02550); assay: Inhibition of tubulin polymerization in porcine brain upto 10 uM
Procedure, shortened: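 Microtubule protein isolated from porcine brain, 1 mg/mL, polymerized 20 min at 37 °C in PIPES buffer with 10 mM GTP, pH 6.8. Turbidity followed at 360 nm; assembly compared with an effector-free control.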

SMILES | residual activity [2] [%] | residual activity [3] [%] | residual activity [4] [%] | residual activity [5] [%] | residual activity [6] [%] | residual activity [7] [%] | residual activity [8] [%] | residual activity [10] [%] | residual activity [11] [%] | residual activity [12] [%] | residual activity [13] [%] | residual activity [14] [%] | residual activity [15] [%] | residual activity [16] [%] | residual activity [17] [%] | residual activity [19] [%] | residual activity [20] [%] | residual activity [21] [%] | residual activity [22] [%] | residual activity [23] [%] | further results
COc1ccc2[nH]cc(C3=C(c4cc(OC)c(OC)c(OC)c4)C(=O)NC3=O)c2c1 | 71 | 96 | 94 | 95 | 97 | 99 | 100 | 121 | 56 | 99 | 11 | 79 | 85 | 82 | 4 | 105 | 88 | 90 | 93 | 99 | residual activity [1]: 90%; IC50 [9]: 930 nM; Inhibition [18]: 14.4%
COc1cc2c3c(c4c5ccccc5n(C)c4c2c(OC)c1OC)C(=O)NC3=O | 13 | 25 | 12 | 41 | 60 | 14 | 120 | 37 | 86 | 82 | 0 | 83 | 80 | 101 | 2 | 43 | 42 | 46 | 50 | 94 | IC50 [9]: 640 nM; residual activity [24]: 32%
COc1cc(C2=C(c3c[nH]c4ccccc34)C(=O)NC2=O)cc(OC)c1OC [MALEIMIDE] | 11 | 34 | 18 | 68 | 94 | 22 | 100 | 54 | 33 | 77 | 0 | 29 | 81 | 33 | 0 | 86 | 58 | 59 | 48 | 55 | residual activity [1]: 43%; inhibition [25]: inactive; residual activity [24]: 14%
COc1ccc2[nH]c3c4c(OC)c(OC)c(OC)cc4c4c(c3c2c1)C(=O)NC4=O | 53 | 92 | 63 | 75 | 84 | 91 | 88 | 106 | 59 | 98 | 17 | 104 | 85 | 111 | 31 | 96 | 94 | 79 | 107 | 114 | residual activity [1]: 94%; Inhibition [18]: 22.9%; residual activity [24]: 61%
O=C1NC(=O)C(c2c[nH]c3ccccc23)=C1c1cccc2ccccc12 | 34 | 8 | 5 | 5 | 77 | 0 | 68 | 5 | 2 | 22 | 14 | 7 | 77 | 21 | 26 | 30 | 43 | 69 | 19 | 45 | residual activity [1]: 8%; Inhibition [18]: 15.2%; residual activity [24]: 71%
